Test results reported in ChEMBL document CHEMBL2157880, “Synthesis, antimycobacterial and antibacterial activity of ciprofloxacin derivatives containing a N-substituted benzyl moiety” (2012).
Values after ≈ are worked out from the molar mass of the structure shown.

Key:
Assay type in all cases: functional
[1] = tested on: Mycobacterium tuberculosis; assay: Antimycobacterial activity against Mycobacterium tuberculosis H37Rv ATCC 27294 by microplate alamar blue assay
Method in brief: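 Microplate Alamar Blue fluorescence assay on strain H37Rv ATCC 27294. MIC was the lowest concentration cutting fluorescence by ≥90% against the mean of replicate bacterium-only controls.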

Staphylococcus aureus [2] = assay: Antibacterial activity against Staphylococcus aureus ATCC 2592 after 18 to 24 hrs by NCCLS method
Method in brief: (§1)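 Standard NCCLS (M100-S11) MIC testing against Gram-positive and Gram-negative strains. Plates were incubated at 35 °C for 18–24 h. The MIC was read as the lowest concentration giving complete inhibition of visible bacterial growth.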

Staphylococcus aureus [3] = assay: Antibacterial activity against methicillin-sensitive Staphylococcus aureus 10-11 after 18 to 24 hrs by NCCLS method; method in brief: as §1
Staphylococcus aureus [4] = assay: Antibacterial activity against methicillin-sensitive Staphylococcus aureus 10-13 after 18 to 24 hrs by NCCLS method; method in brief: as §1
Staphylococcus aureus [5] = assay: Antibacterial activity against methicillin-sensitive Staphylococcus aureus 10-14 after 18 to 24 hrs by NCCLS method; method in brief: as §1
Staphylococcus aureus [6] = assay: Antibacterial activity against methicillin-resistant Staphylococcus aureus 10-11 after 18 to 24 hrs by NCCLS method
Method in brief: (§2)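 Incubated at 35 °C for 18–24 h under NCCLS (M100-S11) standards. MIC was read as the lowest concentration giving complete inhibition of visible bacterial growth.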

Staphylococcus aureus [7] = assay: Antibacterial activity against methicillin-resistant Staphylococcus aureus 10-13 after 18 to 24 hrs by NCCLS method; method in brief: as §2
Staphylococcus aureus [8] = assay: Antibacterial activity against methicillin-resistant Staphylococcus aureus 10-15 after 18 to 24 hrs by NCCLS method; method in brief: as §2
[9] = tested on: Staphylococcus epidermidis; assay: Antibacterial activity against methicillin-sensitive Staphylococcus epidermidis 10-11 after 18 to 24 hrs by NCCLS method; method in brief: as §1
[10] = tested on: Staphylococcus epidermidis; assay: Antibacterial activity against methicillin-sensitive Staphylococcus epidermidis 10-15 after 18 to 24 hrs by NCCLS method; method in brief: as §2
[11] = tested on: Staphylococcus epidermidis; assay: Antibacterial activity against methicillin-resistant Staphylococcus epidermidis 10-10 after 18 to 24 hrs by NCCLS method; method in brief: as §2
[12] = tested on: Staphylococcus epidermidis; assay: Antibacterial activity against methicillin-resistant Staphylococcus epidermidis 10-13 after 18 to 24 hrs by NCCLS method; method in brief: as §2
Enterococcus faecalis [13] = assay: Antibacterial activity against Enterococcus faecalis 10-5 after 18 to 24 hrs by NCCLS method; method in brief: as §1
Enterococcus faecalis [14] = assay: Antibacterial activity against Enterococcus faecalis 10-6 after 18 to 24 hrs by NCCLS method; method in brief: as §1
Enterococcus faecalis [15] = assay: Antibacterial activity against Enterococcus faecalis 10-7 after 18 to 24 hrs by NCCLS method; method in brief: as §1
Enterococcus faecium [16] = assay: Antibacterial activity against Enterococcus faecium 10-6 after 18 to 24 hrs by NCCLS method; method in brief: as §1
Enterococcus faecium [17] = assay: Antibacterial activity against Enterococcus faecium 10-9 after 18 to 24 hrs by NCCLS method; method in brief: as §1
Streptococcus pneumoniae [18] = assay: Antibacterial activity against Streptococcus pneumoniae 10-1 after 18 to 24 hrs by NCCLS method; method in brief: as §1
Streptococcus pneumoniae [19] = assay: Antibacterial activity against Streptococcus pneumoniae 10-6 after 18 to 24 hrs by NCCLS method; method in brief: as §1
Escherichia coli [20] = assay: Antibacterial activity against Escherichia coli ATCC 25922 after 18 to 24 hrs by NCCLS method; method in brief: as §1
Escherichia coli [21] = assay: Antibacterial activity against Escherichia coli 10-1 after 18 to 24 hrs by NCCLS method; method in brief: as §1
Escherichia coli [22] = assay: Antibacterial activity against Escherichia coli 10-2 after 18 to 24 hrs by NCCLS method; method in brief: as §1
Escherichia coli [23] = assay: Antibacterial activity against Escherichia coli 10-3 after 18 to 24 hrs by NCCLS method; method in brief: as §1
Escherichia coli [24] = assay: Antibacterial activity against extended spectrum beta-lactamases producing Escherichia coli 10-2 after 18 to 24 hrs by NCCLS method; method in brief: as §1
Escherichia coli [25] = assay: Antibacterial activity against extended spectrum beta-lactamases producing Escherichia coli 10-3 after 18 to 24 hrs by NCCLS method; method in brief: as §1
Escherichia coli [26] = assay: Antibacterial activity against extended spectrum beta-lactamases producing Escherichia coli 10-4 after 18 to 24 hrs by NCCLS method; method in brief: as §1
Klebsiella pneumoniae [27] = assay: Antibacterial activity against Klebsiella pneumoniae 10-2 after 18 to 24 hrs by NCCLS method; method in brief: as §1
Klebsiella pneumoniae [28] = assay: Antibacterial activity against Klebsiella pneumoniae 10-3 after 18 to 24 hrs by NCCLS method; method in brief: as §1
Klebsiella pneumoniae [29] = assay: Antibacterial activity against Klebsiella pneumoniae 10-4 after 18 to 24 hrs by NCCLS method; method in brief: as §1
Klebsiella pneumoniae [30] = assay: Antibacterial activity against extended spectrum beta-lactamases producing Klebsiella pneumoniae 10-1 after 18 to 24 hrs by NCCLS method; method in brief: as §1
Klebsiella pneumoniae [31] = assay: Antibacterial activity against extended spectrum beta-lactamases producing Klebsiella pneumoniae 10-2 after 18 to 24 hrs by NCCLS method; method in brief: as §1
Klebsiella pneumoniae [32] = assay: Antibacterial activity against extended spectrum beta-lactamases producing Klebsiella pneumoniae 10-3 after 18 to 24 hrs by NCCLS method; method in brief: as §1
Pseudomonas aeruginosa [33] = assay: Antibacterial activity against Pseudomonas aeruginosa 10-5 after 18 to 24 hrs by NCCLS method; method in brief: as §1
Pseudomonas aeruginosa [34] = assay: Antibacterial activity against Pseudomonas aeruginosa 10-9 after 18 to 24 hrs by NCCLS method; method in brief: as §1
Pseudomonas aeruginosa [35] = assay: Antibacterial activity against Pseudomonas aeruginosa 10-12 after 18 to 24 hrs by NCCLS method; method in brief: as §1
Pseudomonas aeruginosa [36] = assay: Antibacterial activity against Pseudomonas aeruginosa 10-15 after 18 to 24 hrs by NCCLS method; method in brief: as §1
Pseudomonas aeruginosa [37] = assay: Antibacterial activity against Pseudomonas aeruginosa 10-18 after 18 to 24 hrs by NCCLS method; method in brief: as §1
Pseudomonas aeruginosa [38] = assay: Antibacterial activity against Pseudomonas aeruginosa 10-20 after 18 to 24 hrs by NCCLS method; method in brief: as §1

Row | Structure (SMILES) | MIC [1] | MIC (Staphylococcus aureus [2]) | MIC (Staphylococcus aureus [3]) | MIC (Staphylococcus aureus [4]) | MIC (Staphylococcus aureus [5]) | MIC (Staphylococcus aureus [6]) | MIC (Staphylococcus aureus [7]) | MIC [9] | MIC [10] | MIC [11] | MIC [12] | MIC (Enterococcus faecalis [13]) | MIC (Enterococcus faecalis [14]) | MIC (Enterococcus faecalis [15]) | MIC (Enterococcus faecium [16]) | MIC (Enterococcus faecium [17]) | MIC (Streptococcus pneumoniae [18]) | MIC (Streptococcus pneumoniae [19]) | MIC (Klebsiella pneumoniae [27]) | MIC (Klebsiella pneumoniae [28]) | also measured
1 | COc1ccc(OC)c(CN2CCN(c3cc4c(cc3F)c(=O)c(C(=O)O)cn4C3CC3)CC2)c1 | > 32 µg/mL | 0.5 µg/mL (≈ 1.04 µM) | 0.5 µg/mL (≈ 1.04 µM) | 0.5 µg/mL (≈ 1.04 µM) | 1 µg/mL (≈ 2.08 µM) | 32 µg/mL (≈ 66.5 µM) | 32 µg/mL (≈ 66.5 µM) | 1 µg/mL (≈ 2.08 µM) | 16 µg/mL (≈ 33.2 µM) | 16 µg/mL (≈ 33.2 µM) | 16 µg/mL (≈ 33.2 µM) | 16 µg/mL (≈ 33.2 µM) | 128 µg/mL (≈ 266 µM) | 16 µg/mL (≈ 33.2 µM) | 16 µg/mL (≈ 33.2 µM) | 16 µg/mL (≈ 33.2 µM) | 8 µg/mL (≈ 16.6 µM) | 64 µg/mL (≈ 133 µM) | > 128 µg/mL | 16 µg/mL (≈ 33.2 µM) | MIC (Staphylococcus aureus [8]): 16 µg/mL (≈ 33.2 µM); MIC (Escherichia coli [20]): 1 µg/mL (≈ 2.08 µM); MIC (Escherichia coli [21]): > 128 µg/mL; MIC (Escherichia coli [22]): 64 µg/mL (≈ 133 µM); MIC (Escherichia coli [23]): 16 µg/mL (≈ 33.2 µM); MIC (Escherichia coli [24]): > 128 µg/mL; MIC (Escherichia coli [25]): > 128 µg/mL; MIC (Escherichia coli [26]): > 128 µg/mL; MIC (Klebsiella pneumoniae [29]): > 128 µg/mL; MIC (Klebsiella pneumoniae [30]): > 128 µg/mL; MIC (Klebsiella pneumoniae [31]): > 128 µg/mL; MIC (Klebsiella pneumoniae [32]): > 128 µg/mL; MIC (Pseudomonas aeruginosa [33]): 16 µg/mL (≈ 33.2 µM); MIC (Pseudomonas aeruginosa [34]): 16 µg/mL (≈ 33.2 µM); MIC (Pseudomonas aeruginosa [35]): 8 µg/mL (≈ 16.6 µM); MIC (Pseudomonas aeruginosa [36]): 16 µg/mL (≈ 33.2 µM); MIC (Pseudomonas aeruginosa [37]): 16 µg/mL (≈ 33.2 µM); MIC (Pseudomonas aeruginosa [38]): 32 µg/mL (≈ 66.5 µM)
2 | O=C(O)c1cn(C2CC2)c2cc(N3CCNCC3)c(F)cc2c1=O [CIPROFLOXACIN] | 0.5 µg/mL (≈ 1.51 µM) | 0.25 µg/mL (≈ 0.754 µM) | 0.5 µg/mL (≈ 1.51 µM) | 0.5 µg/mL (≈ 1.51 µM) | 0.5 µg/mL (≈ 1.51 µM) | 32 µg/mL (≈ 96.6 µM) | 128 µg/mL (≈ 386 µM) | 0.5 µg/mL (≈ 1.51 µM) | 8 µg/mL (≈ 24.1 µM) | 8 µg/mL (≈ 24.1 µM) | 16 µg/mL (≈ 48.3 µM) | 8 µg/mL (≈ 24.1 µM) | 64 µg/mL (≈ 193 µM) | 16 µg/mL (≈ 48.3 µM) | 1 µg/mL (≈ 3.02 µM) | 16 µg/mL (≈ 48.3 µM) | 2 µg/mL (≈ 6.04 µM) | 32 µg/mL (≈ 96.6 µM) | 32 µg/mL (≈ 96.6 µM) | 0.25 µg/mL (≈ 0.754 µM) | MIC (Klebsiella pneumoniae [29]): 32 µg/mL (≈ 96.6 µM); MIC (Klebsiella pneumoniae [30]): 32 µg/mL (≈ 96.6 µM); MIC (Klebsiella pneumoniae [31]): 32 µg/mL (≈ 96.6 µM); MIC (Klebsiella pneumoniae [32]): 32 µg/mL (≈ 96.6 µM); MIC (Pseudomonas aeruginosa [37]): 1 µg/mL (≈ 3.02 µM)
